37 sequences from the array DNA melting data of Ke et al. (doi:10.1101/2024.01.08.574731) can be followed below.

Data set [1] in a line: folding enthalpy; higher = less favourable; fluorescence melt of hairpins on a sequencing array, two-state fit. To be noted: sodium 0.088 M. The essentials:
(§1)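 Folding enthalpy and melting temperature were estimated with bootstrapped two-state fits and combined across four replicates by inverse-variance weighting, with fitted temperatures raised by 9.35 °C to match UV melts. The data were Cy3 fluorescence of library hairpins, with annealed Cy3 and quencher oligos, on a sequenced MiSeq flow cell in 50 mM Na-HEPES pH 8.0, 25 mM NaCl, imaged in 2.5 °C steps up to 60 °C and normalised to pre-quench Cy3 and control constructs.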

A short description of data set [2]: melting temperature; fluorescence melt of hairpins on a sequencing array, two-state fit, raised by 9.35 °C to match UV melts. The conditions noted are these: sodium 0.088 M. The essentials: as §1

Consider GCAGGAGAAATCCTGC ((((((....)))))), for which the folding enthalpy in data set [1] is -36.1 kcal/mol. Also, in data set [2], the Tm amounted to 61.1 °C.
For GCAATGCGAAAGCGTAGC ((.(.((....)).).)) the same measures were -15.8 kcal/mol and 42.7 °C.
For GATCCTTGGAGGATC ((((((...)))))) the same measures were -42 kcal/mol and 50.4 °C.
On to GCAAGCGGAAACGCTCAC (..((((....))))..), for which the folding enthalpy in data set [1] was -9.17 kcal/mol. Besides, the Tm in data set [2] came to 30.5 °C.
Take GCGTGAGGAAACTTGCGC (((..((....))..))): the folding enthalpy in data set [1] was -30.9 kcal/mol. For the same sequence, in data set [2], the Tm was determined as 48.3 °C.
As for GCAGTGCGAAAGCATCGC ((..(((....)))..)), the folding enthalpy in data set [1] is -14.9 kcal/mol. The Tm in data set [2] was found to be 55.2 °C.
GCCGGCGGAAACACCGGC (((((.(....).))))): the folding enthalpy in data set [1] was -44.1 kcal/mol. Also, the Tm in data set [2] amounted to 66.8 °C.
For GGATGCGCGAAAGCGTCC (((..(((....)))))), in that order: -12.3 kcal/mol and 41 °C.
For GACGCCGGAAACGACGTC ((((.((....)).)))) the same measures were -44.8 kcal/mol and 57.5 °C.
Consider AGGATGAAAATCCT (((((....))))), for which the folding enthalpy in data set [1] is -22.2 kcal/mol. In addition, in data set [2], the Tm was determined as 41.6 °C.
For GAAACCGAAAGGTGTTTC ((((((....)))..))) the same measures were -13.2 kcal/mol and 35.9 °C.
Turning to GTGTCAGGAAACTGGTAC ((..(((....)))..)), in data set [1], the folding enthalpy was -17.6 kcal/mol. In addition, in data set [2], the Tm amounted to 31.8 °C.
GATCACAAGTGTGATC ((((((....)))))): in data set [1], the folding enthalpy was -39 kcal/mol. Also, in data set [2], the Tm was 56.4 °C.
For GGCGCCGAAAGGCACGCC ((((((....)))..))), in that order: -15.7 kcal/mol and 63.4 °C.
For GCTACAGGAAACTGCAGC (((.(((....))).))) the same measures were -28.3 kcal/mol and 44.5 °C.
For GAGACCGAAAGGTAACTC ((((((....)))..))), in that order: -12.3 kcal/mol and 39.7 °C.
As to GGCTGAGGAAACTCAGTC (.(((((....))))).), the folding enthalpy in data set [1] is -41.6 kcal/mol. The Tm in data set [2] came to 51.3 °C.
For GAGCGCACGAAAGTGCTC (((..(((....)))))), in that order: -8.27 kcal/mol and 38.1 °C.
For GATCTTCGACAAGATC ((((((....)))))), in that order: -26.7 kcal/mol and 38.6 °C.
For GATAGACGAAAGTCGATC (((.(((....))).))), in that order: -25.9 kcal/mol and 51.2 °C.
Turning to GTCCGAGGAAACTCGGGC (.(((((....))))).), the folding enthalpy in data set [1] was -30.3 kcal/mol. Besides, in data set [2], the Tm was 59.5 °C.
Turning to GTAAGCACGAAAGTGTAC (((..(((....)))))), the folding enthalpy in data set [1] was -9.4 kcal/mol. In addition, in data set [2], the Tm turned out to be 27.9 °C.
In the case of GGCCGTGGAAACACGGTC (.(((((....))))).), in data set [1], the folding enthalpy was -24.3 kcal/mol. Also, the Tm in data set [2] turned out to be 65.3 °C.
For GGGGATTCGAAAGAACCC (((..(((....)))))) the same measures were -20.5 kcal/mol and 47.4 °C.
For GATCATGAGCATGATC ((((((....)))))), in that order: -36.8 kcal/mol and 48 °C.
With GCACCCGAAAGGGCTGC ((((((....))).))), in data set [1], the folding enthalpy is -31.4 kcal/mol. Moreover, in data set [2], the Tm is 55.2 °C.
For GGTTGCGAAAGCACAACC ((((((....)))..))) the same measures were -19.6 kcal/mol and 44.2 °C.
For the sequence GGGCTGCGAAAGCATCCC (((.(((....))).))), the folding enthalpy in data set [1] was -34.5 kcal/mol. In addition, in data set [2], the Tm came out at 55.2 °C.
For GCGATGGGAAACTATCGC (((((.(....).))))), in that order: -42 kcal/mol and 55.9 °C.
Take CGAACGGAAACGTAGTCG ((((((....)))..))): the folding enthalpy in data set [1] was -10.8 kcal/mol. Moreover, the Tm in data set [2] came out at 26.4 °C.
GCCGGTGGAAACGCTGGC (((.(.(....).).))): the folding enthalpy in data set [1] is -40.9 kcal/mol. Besides, in data set [2], the Tm is 50.8 °C.
On to GGTATCGAAAGATTTACC ((((((....)))..))), for which the folding enthalpy in data set [1] was -27.8 kcal/mol. Besides, in data set [2], the Tm was 28.5 °C.
In the case of GTAAGCGAAAGCTTTAC ((((((....))).))), the folding enthalpy in data set [1] is -12.9 kcal/mol. In addition, the Tm in data set [2] was found to be 42 °C.
Consider GCCCGCCGAAAGGCTGGC (((.(((....))).))), for which, in data set [1], the folding enthalpy was -36.2 kcal/mol. Further, the Tm in data set [2] was 65.1 °C.
Take GATAGCGAAAGCTGGATC ((((((....)))..))): the folding enthalpy in data set [1] is -12.9 kcal/mol. In addition, the Tm in data set [2] is 29.6 °C.
For GCTCTGCGAAAGCCGTGC ((.(.((....)).).)), in that order: -11.9 kcal/mol and 36.2 °C.
For GATCCGTTCACGGATC ((((((....)))))), in data set [1], the folding enthalpy is -51 kcal/mol. The Tm in data set [2] stood at 67.4 °C.
